Experimental data reported in ChEMBL document CHEMBL1132497, “Synthesis and SAR of adatanserin: novel adamantyl aryl- and heteroarylpiperazines with dual serotonin 5-HT(1A) and 5-HT(2) activity as potential anxiolytic and antidepressant agents” (J Med Chem, 1999).

Tests used:
[1] = target: T1, 5-hydroxytryptamine receptor 1A (Rattus norvegicus, UniProt P19327); experiment: Antagonist activity against rat hippocampal tissue 5-hydroxytryptamine 1A receptor; format: functional, tissue-based, Hippocampus
T1 sequence (P19327 whole entry): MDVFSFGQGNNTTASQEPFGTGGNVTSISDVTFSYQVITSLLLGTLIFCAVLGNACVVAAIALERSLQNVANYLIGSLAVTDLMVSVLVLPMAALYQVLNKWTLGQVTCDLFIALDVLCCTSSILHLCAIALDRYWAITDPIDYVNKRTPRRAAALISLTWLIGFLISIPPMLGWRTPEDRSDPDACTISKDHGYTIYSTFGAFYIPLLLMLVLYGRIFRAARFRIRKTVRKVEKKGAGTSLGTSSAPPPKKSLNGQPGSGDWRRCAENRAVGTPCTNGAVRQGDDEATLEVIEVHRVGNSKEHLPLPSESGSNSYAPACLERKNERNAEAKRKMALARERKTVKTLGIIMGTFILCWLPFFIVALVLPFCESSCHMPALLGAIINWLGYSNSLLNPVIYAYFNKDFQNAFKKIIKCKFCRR

[2] = target: Serotonin 2 (5-HT2) receptor (Rattus norvegicus, UniProt P30994+P08909+P14842); experiment: Inhibitory activity against rat cortical 5-hydroxytryptamine 2 receptor; format: protein assay
In short: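 Cortical membranes from male Sprague–Dawley rats, incubated 15 min at 37 °C in 50 mM Tris pH 7.6 with 1.0 nM [3H]ketanserin and a range of drug concentrations. Nonspecific binding defined with 100 μM methysergide. Run by filtration and counting.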

D(2) dopamine receptor = D(2) dopamine receptor (Rattus norvegicus, UniProt P61169); experiment: Inhibitory activity against rat limbic tissue Dopamine receptor D2; format: tissue-based, Limbic system
D(2) dopamine receptor, sequence (P61169 whole entry): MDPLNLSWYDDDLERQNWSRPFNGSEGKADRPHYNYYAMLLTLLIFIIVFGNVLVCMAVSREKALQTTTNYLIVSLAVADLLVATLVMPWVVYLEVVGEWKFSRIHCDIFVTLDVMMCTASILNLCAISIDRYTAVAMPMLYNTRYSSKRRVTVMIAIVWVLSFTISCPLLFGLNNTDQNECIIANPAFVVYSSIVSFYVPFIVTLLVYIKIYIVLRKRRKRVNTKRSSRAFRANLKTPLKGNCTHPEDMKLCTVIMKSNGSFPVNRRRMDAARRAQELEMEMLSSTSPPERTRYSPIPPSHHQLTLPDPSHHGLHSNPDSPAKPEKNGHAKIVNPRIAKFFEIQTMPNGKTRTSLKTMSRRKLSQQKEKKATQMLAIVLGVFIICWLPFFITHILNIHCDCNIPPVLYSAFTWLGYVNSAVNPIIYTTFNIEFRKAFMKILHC
In short: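 Rat limbic membranes, handled as in the 5-HT2 assay: 15 min at 37 °C, 50 mM Tris pH 7.6, drug concentration range. 30 nM ketanserin in all tubes to block 5-HT2 sites. Nonspecific binding defined with 10 μM sulpiride. Filtration and counting.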

[3] = target: D(2) dopamine receptor (Rattus norvegicus) (UniProt P61169); experiment: Inhibitory activity against Dopamine receptor D2 of rat limbic tissue at 1 uM; format: tissue-based; settings: Limbic system
D(2) dopamine receptor (Rattus norvegicus), sequence (P61169 whole entry): as above

[4] = target: T2, 5-hydroxytryptamine receptor 1A (Rattus norvegicus) (UniProt P19327); experiment: Inhibitory activity against 5-hydroxytryptamine 1A receptor of rat hippocampal tissue at 0.1 uM; settings: Hippocampus
T2 sequence (whole entry): T1 sequence (P19327 whole entry)

[5] = target: D(2) dopamine receptor (Rattus norvegicus) (UniProt P61169); experiment: Inhibitory activity against rat limbic tissue Dopamine receptor D2 at 1 uM concentration; format: tissue-based; settings: Limbic system
Rattus norvegicus [6] = experiment: Induction of serotonin syndrome against male Sprague-Dawley CD rats following ip administration of the compound; format: functional
In short: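 Male Sprague–Dawley CD rats (150–250 g), group-housed and acclimated 1 week, given compound or vehicle ip, 8 per group. Forepaw treading, head weaving, tremor, hindlimb abduction, flat body posture and Straub tail each rated 0–3 (maximum 18) over the first 15 min. ED50 by nonlinear regression with inverse prediction.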

Rattus norvegicus [7] = experiment: Antagonistic activity against […] induced serotonin syndrome against male Sprague-Dawley CD rats following ip administration of the compound; format: functional
In short: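 Rats were dosed ip with compound or vehicle (male Sprague–Dawley CD, 150–250 g, 8 per group), then challenged with 8-OH-DPAT 3 mg/kg ip. The six serotonin-syndrome behaviours were each rated 0–3 for a further 15 min. ED50 by nonlinear regression with inverse prediction.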

Rattus norvegicus [8] = experiment: Antagonistic activity against quipazine induced head shakes against male Sprague-Dawley CD rats following ip administration of the compound; format: functional
In short: (§1)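 Male Sprague–Dawley CD rats (200–300 g), 8 per treatment, given compound or vehicle ip 30 min before quipazine 2.5 mg/kg ip or DOI 1.0 mg/kg ip. Rhythmic radial head shakes counted for 30 min after agonist. ED50 by nonlinear regression with inverse prediction.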

Rattus norvegicus [9] = experiment: Antagonistic activity antagonist DOI induced head shakes against male Sprague-Dawley CD rats following ip administration of the compound; format: functional; in short: as §1
[10] = target: T2, 5-hydroxytryptamine receptor 1A (Rattus norvegicus); experiment: Inhibitory activity against rat hippocampal tissue 5-hydroxytryptamine 1A receptor at 0.1 uM concentration; format: tissue-based; settings: Hippocampus
[11] = target: T2, 5-hydroxytryptamine receptor 1A (Rattus norvegicus); experiment: Inhibitory activity against rat hippocampal tissue 5-hydroxytryptamine 1A receptor at 1 uM concentration; format: tissue-based; settings: Hippocampus
[12] = target: T1, 5-hydroxytryptamine receptor 1A; experiment: Inhibitory activity against 5-hydroxytryptamine 1A receptor of rat hippocampal tissue; format: tissue-based, Hippocampus
In short: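 Rat hippocampal membranes from male Sprague–Dawley rats (150–250 g), preincubated 10 min at 37 °C to remove endogenous 5-HT. Used at 0.4–0.6 mg protein with 1.5–1.8 nM [3H]8-OH-DPAT and a range of drug concentrations, 10 min at 37 °C, in 50 mM Tris pH 7.7 with 0.1% ascorbate, 10 μM pargyline and 4 mM CaCl2. Nonspecific binding defined with 1 μM 5-HT. Filtration, scintillation counting. Ki from duplicate assays, 95% CI.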

[13] = target: T2, 5-hydroxytryptamine receptor 1A (Rattus norvegicus); experiment: Inhibitory activity against 5-hydroxytryptamine 1A receptor of rat hippocampal tissue at 1 uM; format: tissue-based; settings: Hippocampus

| SMILES | Ki [1] | Ki [2] | Ki (D(2) dopamine receptor) | other results |
| --- | --- | --- | --- | --- |
| Cl.Cl.O=C(NCCN1CCN(c2cccc(Cl)c2)CC1)C12C[C@H]3C[C@@H](C1)C[C@@H](C2)C3 | 0.89 nM | 16.4 nM | 129 nM | – |
| O=C(N[C@H](Cc1ccccc1)CN1CCN(c2ncccn2)CC1)C12C[C@H]3C[C@@H](C1)C[C@@H](C2)C3 | 0.43 nM | 395 nM | 20 nM | – |
| Cl.Cl.O=C(N[C@H](Cc1ccccc1)CN1CCN(Cc2ccccc2)CC1)C12C[C@H]3C[C@@H](C1)C[C@@H](C2)C3 | 2.3 nM | 722 nM | 1400 nM | – |
| Cl.Cl.O=C(NCCCN1CCN(c2ncccn2)CC1)NC12C[C@H]3C[C@@H](C1)C[C@@H](C2)C3 | 7 nM | 1600 nM | > 10000 nM | – |
| C[C@H](CN1CCN(c2ncccn2)CC1)NC(=O)C12C[C@H]3C[C@@H](C1)C[C@@H](C2)C3 | 1.1 nM | 961 nM | 153 nM | – |
| O=C(NCCCN1CCN(c2ncccn2)CC1)NC12CC3CC(CC1C3)C2 | – | – | – | inhibition [3]: 6%; inhibition [4]: 69% |
| COc1ccccc1N1CCN(CCNC(=O)NC23C[C@H]4C[C@@H](C2)C[C@@H](C3)C4)CC1 | 9 nM | 38 nM | – | inhibition [5]: 94% |
| Cl.Cl.O=C(N[C@@H](Cc1ccccc1)CN1CCN(Cc2ccccc2)CC1)C12C[C@H]3C[C@@H](C1)C[C@@H](C2)C3 | 0.7 nM | 1890 nM | 3390 nM | – |
| O=C(NC12C[C@H]3C[C@@H](C1)C[C@@H](C2)C3)OCCN1CCN(c2ncccn2)CC1 | – | – | – | inhibition [4]: 34% |
| COc1ccccc1N1CCN(CCCNC(=O)C23C[C@H]4C[C@@H](C2)C[C@@H](C3)C4)CC1.Cl.Cl | 1 nM | 75 nM | 200 nM | ED50 (Rattus norvegicus [6]): 9 mg/kg; ED50 (Rattus norvegicus [7]): 5.8 mg/kg; ED50 (Rattus norvegicus [8]): 4.5 mg/kg; ED50 (Rattus norvegicus [9]): 4.4 mg/kg |
| O=C(OCCCN1CCN(c2cncc(Cl)n2)CC1)C12C[C@H]3C[C@@H](C1)C[C@@H](C2)C3 | – | – | – | inhibition [10]: 5% |
| O=C(N[C@H](COCc1ccccc1)CN1CCN(Cc2ccccc2)CC1)C12C[C@H]3C[C@@H](C1)C[C@@H](C2)C3 | 62 nM | – | 76 nM | – |
| COc1ccccc1N1CCN(CCCNC(=O)C23CC4C[C@@H](C[C@H]2C4)C3)CC1.Cl.Cl | 3.3 nM | 43.5 nM | – | inhibition [5]: 72% |
| Cl.Cl.O=C(OCCN1CCN(c2ncccn2)CC1)C12C[C@H]3C[C@@H](C1)C[C@@H](C2)C3 | 8.5 nM | 2180 nM | 708 nM | – |
| O=C(OCCCN1CCN(c2ncccn2)CC1)C12CC3C[C@@H](C[C@H]1C3)C2 | – | – | – | inhibition [4]: 12% |
| C[C@@H](CN1CCN(Cc2ccccc2)CC1)NC(=O)C12C[C@H]3C[C@@H](C1)C[C@@H](C2)C3 | – | – | – | inhibition [4]: 0% |

| SMILES | Ki [1] | Ki [2] | Ki (D(2) dopamine receptor) | other results |
| --- | --- | --- | --- | --- |
| Cc1cccc(N2CCN(C[C@H](C)NC(=O)C34C[C@H]5C[C@@H](C3)C[C@@H](C4)C5)CC2)c1C | – | – | – | inhibition [4]: 0% |
| COc1ccccc1N1CCN(CCCOC(=O)C23C[C@H]4C[C@@H](C2)C[C@@H](C3)C4)CC1.Cl.Cl | 8.5 nM | 180 nM | 35 nM | – |
| COc1ccccc1N1CCN(CCCNC(=O)NC23C[C@H]4C[C@@H](C2)C[C@@H](C3)C4)CC1.Cl.Cl | 1 nM | 348 nM | 176 nM | – |
| COc1ccccc1N1CCN(CCNC(=O)CC23C[C@H]4C[C@@H](C2)C[C@](C)(C4)C3)CC1 | 11 nM | – | – | inhibition [5]: 70% |
| COc1ccccc1N1CCN(C(=O)NC23C[C@H]4C[C@@H](C2)C[C@@H](C3)C4)CC1 | – | – | – | inhibition [11]: 0% |
| O=C(N[C@@H](Cc1ccccc1)CN1CCN(c2ncccn2)CC1)C12C[C@H]3C[C@@H](C1)C[C@@H](C2)C3 | 1 nM | 1360 nM | 1690 nM | – |
| COc1ccccc1N1CCN(CCC(=O)NC23C[C@H]4C[C@@H](C2)C[C@@H](C3)C4)CC1.Cl.Cl | 9 nM | 77 nM | 93 nM | – |
| COc1ccccc1N1CCN(CCNC(=O)C23CC4C[C@@H](C[C@H]2C4)C3)CC1.Cl.Cl | 0.24 nM | 8.2 nM | – | inhibition [5]: 100% |
| COc1ccccc1N1CCN(CCOC(=O)C23C[C@H]4C[C@@H](C2)C[C@@H](C3)C4)CC1.Cl.Cl | 2.5 nM | 712 nM | 13.5 nM | – |
| Cc1cccc(N2CCN(C[C@@H](C)NC(=O)C34C[C@H]5C[C@@H](C3)C[C@@H](C4)C5)CC2)c1C | – | – | – | inhibition [4]: 0% |
| COc1ccccc1N1CCN(C[C@@H](C)NC(=O)C23C[C@H]4C[C@@H](C2)C[C@@H](C3)C4)CC1 | 0.22 nM | – | 21.5 nM | – |
| COc1ccccc1N1CCN(CCCNC(=O)CC23C[C@H]4C[C@@H](C2)C[C@](C)(C4)C3)CC1 | 4.4 nM | – | – | inhibition [5]: 79% |
| Cl.Cl.O=C(NCCN1CCN(c2ncccn2)CC1)C12C[C@H]3C[C@@H](C1)C[C@@H](C2)C3 | – | 73 nM | 166 nM | Ki [12]: 1 nM; ED50 (Rattus norvegicus [6]): 12.9 mg/kg; ED50 (Rattus norvegicus [7]): 2.2 mg/kg; ED50 (Rattus norvegicus [8]): 0.6 mg/kg; ED50 (Rattus norvegicus [9]): 1.8 mg/kg |
| COc1ccccc1N1CCN(CCNC(=O)C23C[C@H]4C[C@@H](C2)C[C@@H](C3)C4)CC1.Cl.Cl | 1 nM | 274 nM | 24 nM | – |
| COc1ccccc1N1CCN(CCOC(=O)CC23C[C@H]4C[C@@H](C2)C[C@](C)(C4)C3)CC1 | – | – | – | inhibition [3]: 97%; inhibition [13]: 86% |
| O=C(OCCCN1CCN(c2cccc(Cl)c2)CC1)C12C[C@H]3C[C@@H](C1)C[C@@H](C2)C3 | – | – | – | inhibition [3]: 67%; inhibition [13]: 80% |
